Experimental data published in ChEMBL document CHEMBL3877244, “Synthesis and biological evaluation of new aryl-alkyl(alkenyl)-4-benzylpiperidines, novel Sigma Receptor (SR) modulators, as potential anticancer-agents” (Eur J Med Chem, 2016).
The source made the active and inactive calls. The calls are words filed in the database; no cut-off is given here.

Legend:
[1] = Induction of apoptosis in human Paca3 cells assessed as necrotic cells in presence of 10% fetal calf serum at 25 uM after 24 hrs by annexin V-FITC/propidium iodide staining-based flow cytometry (reference value: 0.6 +/- 0.4%); assay type: functional
[2] = target: Sigma non-opioid intracellular receptor 1 (Cavia porcellus, UniProt Q60492); experiment: Displacement of [3H]-pentazocine from sigma 1 receptor in guinea pig brain cortical membrane after 120 mins by scintillation counting analysis; assay type: cell membranes
Method in brief: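 Nonspecific binding defined with unlabeled (+)-pentazocine. Filtration, then scintillation counting. IC50 by nonlinear regression, converted to Ki by Cheng–Prusoff.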

[3] = Cytotoxicity against human PC3 cells assessed as reduction in cell viability after 24 hrs in presence of 10% fetal calf serum by MTS assay; assay type: functional, cell-based; conditions: PC-3, 24 h
Method in brief: (§1)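 Cells in exponential growth, 3×10^3 per well, in medium with 10% FCS. Capan-2, PaCa3, MDA-MB 231, SUM 159 and PC3 were grown in DMEM/Ham's F12 with glutamine 2 mM and insulin 10 µg/ml. U87 was grown in EMEM and LNCaP in RPMI, each with glutamine. Compound 0.1–100 µM, continuous exposure (24 h; 48 h for the 48 h lines). MTS, OD 490 nm. IC50 read graphically. Three independent experiments in octuplicate.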

[4] = Cytotoxicity against human Paca3 cells assessed as decrease in cell viability using complete medium after 24 hrs by MTS assay; assay type: functional, cell-based; conditions: Paca3, 24 h; method in brief: as §1
Paca3 = experiment: Induction of apoptosis in human Paca3 cells assessed as cleaved form of caspase 3 at 25 uM after 24 hrs in presence of 10% fetal calf serum by Western blot analysis; assay type: functional, cell-based
Method in brief: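 PaCa3 cells in 10% serum medium, exposed 24 h to 25 μM. Cleaved caspase 3 detected by western blot. Membranes blocked with T-TBS (0.1% Tween) and 5% non-fat milk, primary antibody overnight at 4 °C, then secondary antibody, chemiluminescent detection. Two independent experiments.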

[5] = Cytotoxicity against human Paca3 cells assessed as reduction in cell viability after 48 hrs in presence of 10% fetal calf serum by MTS assay; assay type: functional, cell-based; conditions: Paca3, 48 h; method in brief: as §1
MDA-MB-231 = experiment: Cytotoxicity against human MDA-MB-231 cells assessed as reduction in cell viability after 48 hrs in presence of 10% fetal calf serum by MTS assay; assay type: functional, cell-based; method in brief: as §1
[6] = Cytotoxicity against human LNCAP cells assessed as reduction in cell viability after 24 hrs in presence of 10% fetal calf serum by MTS assay; assay type: functional, cell-based; method in brief: as §1

Sigma non-opioid intracellular receptor 1, sequence (Q60492 whole entry): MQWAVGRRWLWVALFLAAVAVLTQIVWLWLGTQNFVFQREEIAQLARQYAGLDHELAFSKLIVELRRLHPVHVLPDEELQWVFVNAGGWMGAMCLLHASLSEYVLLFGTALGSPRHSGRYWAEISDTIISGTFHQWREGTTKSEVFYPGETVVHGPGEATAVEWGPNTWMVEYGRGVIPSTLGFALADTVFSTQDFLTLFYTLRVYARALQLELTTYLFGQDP

C/C(=C\CN1CCC(Cc2ccccc2)CC1)c1ccc2ccccc2c1
Activity [1]: 0.4% | Ki [2]: 12 nM | IC50 [3]: 50.6 µM | IC50 [4]: 49.8 µM | Activity (Paca3): Active | IC50 [5]: 28.7 µM | Activity (MDA-MB-231): Active | IC50 [6]: 61.1 µM
